Source: ChEMBL document CHEMBL3352192, “Evaluation of lignans from Heliopsis helianthoides var. scabra for their potential antimetastatic effects in the brain” (J Nat Prod, 2014)
The source made the active and inactive calls. No cut-off for these calls is given here.

Assays:
A2058 [1] = assay: Inhibition of adhesion of human A2058 cells to endothelial cells at 2 uM pretreated for 3 hrs before adhesion and during adhesion; assay type: functional, cell-based
In short: (§1)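 Confluent hCMEC/D3 monolayers and A2058 cells were each pretreated 3 h with compound. Melanoma cells were labelled with Oregon Green 488 diacetate succinimidyl ester and added to the endothelium (10^5 or 5×10^4 cells/well) in serum-free medium containing the same compound for 80 min. After washing and EtOH−AcOH fixation, attached cells were imaged and counted. Results are % of control, means ± SD, n = 3.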

[2] = Cytotoxicity against RBEC at 1 to 10 uM after 8 hrs by EZ4U assay; details: rat
In short: (§2)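 Confluent A2058, hCMEC/D3 and primary rat brain endothelial cells exposed 8 h to 10, 5, 2.5 or 1.25 μM compound. Media: serum-free MEM (A2058), serum-free EBM-2 (D3), DMEM/F12 + 5% PDS (RBEC). DMSO 0.1% (v/v) in all wells, vehicle controls. EZ4U mitochondrial dehydrogenase read-out after 45 min, OD 450 nm.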

A2058 [3] = assay: Cytotoxicity against human A2058 cells at 1 to 10 uM after 8 hrs by EZ4U assay; assay type: functional, cell-based; in short: as §2
hCMEC/D3 [4] = assay: Cytotoxicity against human CMEC/D3 cells at 1 to 10 uM after 8 hrs by EZ4U assay; assay type: functional, cell-based; in short: as §2
Rattus norvegicus [5] = species on record: Rattus norvegicus; assay: Increase in transendothelial electrical resistance in RBEC at 5 uM after 2 hrs relative to control; assay type: functional
In short: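 Primary RBECs from 2-week-old rats were grown on collagen/fibronectin-coated Transwell filters. After confluence they got 550 nM hydrocortisone, 250 μM CPT-cAMP and 17.5 μM RO-201724, with astrocyte-conditioned medium. Once TEER plateaued (120−140 Ω·cm2), compound was added (0.1% DMSO) and TEER was followed automatically for 2 h. Expressed as % of untreated RBECs at 2 h; means ± SD, n = 3.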

A2058 [6] = assay: Inhibition of migration of human A2058 cells assessed as elongated shape and longer protrusion at 5 uM by phase contrast microscopy; assay type: functional, cell-based
In short: (§3)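 A2058 melanoma cells were treated 2 h with 5 μM compound. They were fixed in 4% HCHO, permeabilized with acetone at −20 °C for 10 min, blocked, and stained with Alexa488-phalloidin. Actin cytoskeleton and cell shape were examined by epifluorescence microscopy, with phase contrast images also taken.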

A2058 [7] = assay: Inhibition of migration of human A2058 cells assessed as expanded cells without large filopodia at 5 uM using Alexa-488-labeled phalloidin by microscopy; assay type: functional, cell-based; in short: as §3
A2058 [8] = assay: Inhibition of adhesion of human A2058 cells to endothelial cells at 10 uM pretreated for 3 hrs before adhesion and during adhesion; assay type: functional, cell-based; in short: as §1
hCMEC/D3 [9] = assay: Inhibition of migration of human CMEC/D3 cells after 24 hrs by wound-healing assay; assay type: functional, cell-based
In short: (§4)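 hCMEC/D3 cells on rat-tail collagen were grown to 100% confluency, scratched with a pipet tip, and washed with PBS. They were then treated in Leibovitz medium + 5% FBS and imaged by phase contrast for 24 h at 37 °C (10× objective). Migration is given as % of control over 24 h; means ± SD, n = 4.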

hCMEC/D3 [10] = assay: Increase in integrity of human CMEC/D3 cells at 2 uM after 2 hrs by ZO-1 staining method; assay type: functional, cell-based
In short: (§5)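 Confluent RBECs or hCMEC/D3 cells, 2 h compound exposure (0.1% DMSO vehicle), then fixed in EtOH−AcOH 95:5 at −20 °C. Blocked with 3% BSA, rabbit anti-ZO-1 overnight, Cy3 goat anti-rabbit, Hoechst 33342 nuclei. Tight-junction staining at cell–cell contacts assessed by epifluorescence microscopy.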

A2058 [11] = assay: Inhibition of migration of human A2058 cells at 10 uM by wound-healing assay; assay type: functional, cell-based
In short: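 A2058 confluent monolayer was scratched, and wound closure was tracked for 24 h at 2, 5 or 10 μM by phase contrast microscopy (10× objective). Migration is expressed as % of control cells migrated over 24 h; means ± SD, n = 4, ANOVA with Bonferroni.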

Rattus norvegicus [12] = species on record: Rattus norvegicus; assay: Increase in integrity of RBEC at 5 uM after 2 hrs by ZO-1 staining method; assay type: functional; in short: as §5
hCMEC/D3 [13] = assay: Inhibition of migration of human CMEC/D3 cells at 10 uM after 24 hrs by wound-healing assay; assay type: functional, cell-based; in short: as §4
A2058 [14] = assay: Inhibition of migration of human A2058 cells assessed as filopodia at 5 uM using Alexa-488-labeled phalloidin by microscopy; assay type: functional, cell-based; in short: as §3
A2058 [15] = assay: Inhibition of adhesion of human A2058 cells to endothelial cells at 2 uM pretreated to endothelial cells for 3 hrs before adhesion; assay type: functional, cell-based
In short: (§6)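 Cell-type pretreatment adhesion: either hCMEC/D3 monolayers (2 μM) or A2058 cells (5 μM) were pretreated 3 h. Labelled melanoma cells were then allowed to attach for 80 min in serum-free medium without compound. Fixed, imaged and counted; % of untreated control, means ± SD, n = 3.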

A2058 [16] = assay: Inhibition of migration of human A2058 cells assessed as elongated shape with actin-rich protrusion at 5 uM using Alexa-488-labeled phalloidin by microscopy; assay type: functional, cell-based; in short: as §3
A2058 [17] = assay: Inhibition of migration of human A2058 cells assessed as cells with stress fibers at 5 uM using Alexa-488-labeled phalloidin by microscopy; assay type: functional, cell-based; in short: as §3
A2058 [18] = assay: Inhibition of adhesion of human A2058 cells to endothelial cells at 5 uM pretreated for 3 hrs before adhesion; assay type: functional, cell-based; in short: as §6

Compound	inhibition (A2058 [1])	Activity [2]	Activity (A2058 [3])	Activity (hCMEC/D3 [4])	Activity (Rattus norvegicus [5])	inhibition (A2058 [6])	inhibition (A2058 [7])	inhibition (A2058 [8])	inhibition (hCMEC/D3 [9])	Activity (hCMEC/D3 [10])	inhibition (A2058 [11])	Activity (Rattus norvegicus [12])	inhibition (hCMEC/D3 [13])	inhibition (A2058 [14])	inhibition (A2058 [15])	inhibition (A2058 [16])	inhibition (A2058 [17])	inhibition (A2058 [18])
COCCCc1cc(OC)c2oc(-c3ccc4c(c3)OCO4)cc2c1	inactive	Non-toxic	inactive	inactive														
COC(=O)[C@H](Cc1ccc2c(c1)OCO2)[C@@H](Cc1ccc2c(c1)OCO2)C(=O)OC	inactive	Non-toxic	inactive	inactive														
COC(=O)/C(=C/c1ccc2c(c1)OCO2)C(Cc1ccc2c(c1)OCO2)C(=O)OC (stereo not given)	inactive	Non-toxic	inactive	inactive	Active	Active	Active	Active	Dose-dependent effect	Active	Active	Active	Active					
O=C1OCc2c1cc1ccc3c(c1c2-c1ccc2c(c1)OCO2)OCO3 [HELIOXANTHIN]	Active	Non-toxic	inactive	inactive	15%	Active		Active	Dose-dependent effect	Active		Active	Active	Active	Active	Active	Active	inactive
COC/C=C/c1cc(OC)c2oc(-c3ccc4c(c3)OCO4)cc2c1	inactive	Non-toxic	inactive	inactive														
CC(=O)O[C@H](c1ccc2c(c1)OCO2)[C@H]1C(=O)OC[C@@H]1Cc1ccc2c(c1)OCO2	inactive	Non-toxic	inactive	inactive														
